For data set [1], the species on record is Homo sapiens. Briefly: Stimulation of P-gp ATPase activity (unknown origin) assessed as increase in ATP consumption at 10 uM relative to control. The following applies: filed as activator. Summed up:
(§1)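 Luminescent P-gp-Glo assay on recombinant human P-gp in a membrane fraction (25 μg), with sodium orthovanadate (100 μM) as ATPase inhibitor. Reactions were started with 10 mM MgATP and stopped after 40 min with luciferase detection reagent; luminescence was read 60 min later. ATP consumption appears as lost luminescence. Activity is given as fold change versus untreated control, mean of three independent experiments.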

A short description of data set [2]: Cytotoxicity against human peripheral blood lymphocytes assessed as cell growth inhibition after 72 hrs by MTT assay. In kind it is functional. The following applies: Lymphocyte. In short, it runs like this:
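Resting, non-PHA-stimulated lymphocytes from healthy-donor buffy coats were isolated by density-gradient centrifugation and incubated overnight in RPMI-1640 with 10% FBS. Nonadherent cells were then seeded at 5 × 10^5 cells/mL with a range of compound concentrations for 72 h. Viability was read by MTT at 560 nm. GI50 was taken as 50% proliferation inhibition from log concentration plots.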
On the technique in general: Tetrazolium dyes change colour on reduction, which living cells bring about.

Data set [3] can be described thus: Cytotoxicity against human peripheral blood lymphocytes assessed as cell growth inhibition after 72 hrs in presence of PHA by MTT assay. In kind it is functional. The conditions noted are these: Lymphocyte. Summed up: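 Lymphocytes from healthy-donor buffy coats were isolated by density-gradient centrifugation and incubated overnight in RPMI-1640 with 10% FBS. Nonadherent cells were reseeded at 5 × 10^5 cells/mL in medium with 2.5 μg/mL PHA so they would proliferate, then exposed to a range of compound concentrations for 72 h. Viability was read by MTT at 560 nm. GI50 was taken as 50% proliferation inhibition.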

The species named for data set [4] is Homo sapiens. Briefly: Stimulation of P-gp ATPase activity (unknown origin) assessed as increase in ATP consumption at 1 uM relative to control. The following applies: filed as activator. Summed up:
as §1

Data set [5] has as its target ATP-dependent translocase ABCB1 (Homo sapiens, UniProt P08183). Briefly: Inhibition of ABCB1 in human […] cells after 2 hrs by Hoechst dye based flow cytometric analysis. In kind it is cell-based. In short, it runs like this: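 Medulloblastoma DAOY cells were treated with compounds at 10 μM for 2 h. Cells (10^6/mL) were stained with 5 μg/mL Hoechst 33342 in αMEM with 2% FBS for 90 min at 37 °C, then with 2 μg/mL propidium iodide at 4 °C for 10 min. Side-population cells were gated on PI-negative events on a Hoechst red vs blue plot under UV excitation, acquiring at least 30 000 live events.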

Data set [6] concerns CEM/VLB100. Briefly: Synergistic antiproliferative activity against human CEM/VLB100 cells assessed as reduction in cell viability at 1:10 test compound to vinblastine after 48 hrs by MTT assay.

Calls of active or inactive are those of the source. The rule behind the calls is not given here.

Chain of ATP-dependent translocase ABCB1 (P08183 whole entry): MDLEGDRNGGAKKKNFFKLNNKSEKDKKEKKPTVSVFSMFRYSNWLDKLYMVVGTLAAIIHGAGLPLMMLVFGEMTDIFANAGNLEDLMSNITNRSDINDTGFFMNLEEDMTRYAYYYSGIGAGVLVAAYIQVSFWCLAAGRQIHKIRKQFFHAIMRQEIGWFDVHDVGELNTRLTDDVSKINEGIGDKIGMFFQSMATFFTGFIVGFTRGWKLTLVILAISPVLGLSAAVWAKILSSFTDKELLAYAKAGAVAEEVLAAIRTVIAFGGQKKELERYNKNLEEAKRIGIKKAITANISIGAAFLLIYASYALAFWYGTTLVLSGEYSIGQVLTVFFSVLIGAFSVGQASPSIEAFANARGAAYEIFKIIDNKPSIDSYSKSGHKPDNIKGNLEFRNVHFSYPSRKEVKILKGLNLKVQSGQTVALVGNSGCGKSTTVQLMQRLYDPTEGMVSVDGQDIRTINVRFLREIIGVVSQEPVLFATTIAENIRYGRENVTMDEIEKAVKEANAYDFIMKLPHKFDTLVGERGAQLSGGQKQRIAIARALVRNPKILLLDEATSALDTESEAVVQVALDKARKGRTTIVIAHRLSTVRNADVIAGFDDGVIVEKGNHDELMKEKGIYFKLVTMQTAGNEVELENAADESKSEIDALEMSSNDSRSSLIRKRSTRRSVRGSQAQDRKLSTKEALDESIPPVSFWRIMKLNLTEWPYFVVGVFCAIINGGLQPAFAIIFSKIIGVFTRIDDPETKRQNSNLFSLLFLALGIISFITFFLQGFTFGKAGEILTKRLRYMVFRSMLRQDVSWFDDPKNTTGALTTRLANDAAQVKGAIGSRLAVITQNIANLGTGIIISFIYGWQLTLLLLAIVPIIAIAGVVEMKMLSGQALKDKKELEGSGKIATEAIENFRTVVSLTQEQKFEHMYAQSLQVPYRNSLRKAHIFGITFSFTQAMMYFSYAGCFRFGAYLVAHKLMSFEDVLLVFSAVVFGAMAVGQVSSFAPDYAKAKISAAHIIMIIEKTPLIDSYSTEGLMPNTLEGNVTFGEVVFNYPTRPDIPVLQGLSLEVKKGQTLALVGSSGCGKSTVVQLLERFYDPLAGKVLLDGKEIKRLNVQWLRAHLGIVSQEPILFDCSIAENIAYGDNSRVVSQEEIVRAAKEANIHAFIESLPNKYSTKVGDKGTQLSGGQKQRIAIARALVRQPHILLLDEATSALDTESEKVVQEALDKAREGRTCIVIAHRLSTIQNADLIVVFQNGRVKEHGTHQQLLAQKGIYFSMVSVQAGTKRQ

`COc1ccc(CCN(C)CCCC(C#N)(c2ccc(OC)c(OC)c2)C(C)C)cc1OC` (stereo unspecified): the fold change (FC) in data set [1] came to 4.
In the case of `CC(C)(O)CC[C@H]1OC2(CCCCC2)O[C@]1(C)[C@H]1CC[C@@]2(O)C3=CC(=O)[C@@H]4C[C@H]5OC6(CCCCC6)O[C@H]5C[C@]4(C)[C@H]3CC[C@]12C`, the GI50 in data set [2] is 61.7 µM; in data set [3], 42.8 µM. Also, in data set [4], the fold change (FC) was determined as 6. For the same compound, the “inhibition (INH)” value in data set [5] was “Active”. The outcome in data set [6] was Active.
With `CC(C)(O)CC[C@@H](OC(=O)c1ccccc1)[C@](C)(O)[C@H]1CC[C@@]2(O)C3=CC(=O)[C@@H]4C[C@@H](OC(=O)c5ccccc5)[C@@H](OC(=O)c5ccccc5)C[C@]4(C)[C@H]3CC[C@]12C`, the values for the GI50 in data set [2] and in data set [3] were > 100 µM and 19.9 µM, respectively. Also, in data set [1], the fold change (FC) was 4. The “inhibition (INH)” value in data set [5] is reported as “Active”. Also, in data set [6], the result was Active.

Usually GI50 stands for the concentration at which growth is held to half of that of the control.

For the origin of these results see ChEMBL document CHEMBL4665753, “Ecdysteroid Derivatives that Reverse P-Glycoprotein-Mediated Drug Resistance” (J Nat Prod, 2020).
